Records with an inconclusive call do not appear. Active and inactive are the calls of the source.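 Rule for the calls, unless noted: active = viability increase at or above a cutoff of the median across tested compounds plus 3 SD (cut at about 8.5% in these data, passing the limit was not always enough); inconclusive = some gains above the cutoff, reason not given; inactive = the rest.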
How the values were obtained:
[1] = S. cerevisiae growth inhibition in permissive medium (OD615), pilot counter-assay for S. cerevisiae lifespan shortening project, permissive growth control (AID 705;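 active = growth inhibition above 25% in both replicates, a cutoff set 3 SD above the mean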); details: OD615, 24 h, at 10 µM, hits give high values
Procedure, shortened: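 System: engineered DeaD yeast; Medium: permissive raffinose/galactose medium; Compound dosing: 10 µM single dose, 0.25% DMSO; Incubation: 4 h cell pre-growth, 24 h exposure at 30 °C; Technique: OD at 615 nm; Evaluation: growth inhibition from lowered OD615 after 24 h.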

[2] = S. cerevisiae growth inhibition in restrictive medium, OD615, pilot screen, restrictive growth control, yeast lifespan reduction project (AID 706;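 active = growth inhibition above a set limit, 3 SD over mean compound inhibition, in both replicates, cut at about 43% in these data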;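 note: modified DeaD lifespan yeast strain shifted to restrictive glucose medium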); details: OD615, 48 h, at 10 µM, hits give high values
Procedure, shortened: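 Material: modified S. cerevisiae; buffer or medium: CSMM-D glucose medium; doses: one concentration, 10 µM final, 0.25% DMSO; incubation: 48 h compound exposure at 30 °C; detection: optical density at 615 nm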

[3] = doxorubicin toxicity protection in MRP-1 cells – H69AR cells, CellTiter-Glo, duplicate, MRP-1 activator project, pilot screen (AID 807); details: H69AR viability with doxorubicin, CellTiter-Glo luminescence; at 10 µM; hits give high values;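 note: compound pretreatment 18-22 h then 72 h combined with doxorubicin; 0% = doxorubicin alone and 100% = vehicle without doxorubicin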
[4] = viability of HCT116 without oncogenic beta-catenin – human colon tumor cells, pilot screen (AID 823;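 active = cell viability at or below a set limit in both duplicate runs, the limit being the all-compound median minus 4 SD, cut at about 23% in these data, passing the limit was not always enough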;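 note: 0% = wells killed by 20 µM Hyamine and 100% = untreated DMSO cell wells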); details: HCT116 beta-catenin knockout viability, CellTiter-Glo, 60 h; at 10 µM; hits give low values
[5] = viability of PTEN-null HCT116 cells – cell-based, HCT116 clonal line, CellTiter-Glo, pilot screen (AID 824;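 active = viability at or below 27.92% in each of two runs, the all-compound median minus 4 SD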;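 note: 0% = 20 µM Hyamine control and 100% = vehicle cell control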); details: HCT116 PTEN-deleted viability, 60 h, at 10 µM, hits give low values
[6] = RAM pathway blockade in budding yeast – dse1pr::URA3 reporter, 5-FOA selection, pilot screen (AID 869;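 active = inhibition over a set limit, the all-compound mean plus 3 SD, in both replicate runs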;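 note: 0% = DMSO wells with no growth and 100% = 10 µM 1-NA-PP1 with full growth; RAM network block rescues cells from 5-FOA so hits raise OD615 growth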); details: S. cerevisiae dse1pr::URA3 5-FOA growth, OD615, 2 d; at 10 µM; hits give high values; strain carries analog-sensitive mutant Cbk1 kinase
[7] = RAM signaling pathway blockade in yeast – S. cerevisiae, Pdr1DBD-CYC8 efflux-inhibited sensitized strain, primary screen (AID 1298;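 active = RAM network inhibition above 8.4% in each of two replicates, 3 SD over the compound average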;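 note: 0% = DMSO untreated cells without growth and 100% = 10 µM 1-NA-PP1 full growth; higher means more yeast growth rescued from 5-FOA killing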); details: S. cerevisiae cbk1-as DSE1-URA3 strain, 5-FOA growth OD615, 2 d; at 50 µM; hits give high values

CCC(=O)N1C(C(=O)O)CSC1c1ccc(OC)cc1 (centres undefined)
inactive: growth inhibition [1] -0.64% | growth inhibition [2] 6.29% | viability increase [3] -0.61% | viability [4] 98.1% | viability [5] 93.5% | inhibition [6] 1.16% | RAM network inhibition [7] 2.87%

CS(=O)(=O)c1ccc(C(=O)NC2CCOC2=O)cc1 (centres undefined)
inactive: growth inhibition [1] -2.63% | growth inhibition [2] -3.86% | viability increase [3] -1.85% | viability [4] 102% | viability [5] 97.6% | inhibition [6] -0.295% | RAM network inhibition [7] 4.25%

CCCCNC(=O)CS(=O)Cc1nc(-c2cccc(Cl)c2)oc1C (centres undefined)
inactive: growth inhibition [1] -2.86% | growth inhibition [2] 11.4% | viability increase [3] -0.78% | viability [4] 92.2% | viability [5] 97.3% | inhibition [6] 0.705% | RAM network inhibition [7] 6.02%

CC(NC(=O)c1ccc2c(c1)OCO2)C1CCCO1 (centres undefined)
inactive: growth inhibition [1] -3.77% | growth inhibition [2] 7.33% | viability increase [3] -0.15% | viability [4] 96.8% | viability [5] 94.5% | inhibition [6] 1.44% | RAM network inhibition [7] -0.53%

O=C(O)c1ccc(-n2cccc2)cc1O
inactive: growth inhibition [1] -2.21% | growth inhibition [2] -13.1% | viability increase [3] -1.52% | viability [4] 96.8% | viability [5] 101% | inhibition [6] 0.285% | RAM network inhibition [7] -0.83%

Cc1cccc(-c2nc(CS(=O)CC(=O)N3CCc4ccccc4C3)c(C)o2)c1 (centres undefined)
inactive: growth inhibition [1] 0.13% | growth inhibition [2] 20.1% | viability increase [3] -4.54% | viability [4] 84.8% | viability [5] 88.8% | inhibition [6] 0.385% | RAM network inhibition [7] 3.23%

Clc1ccc(-c2nc(-c3ccccn3)no2)cc1Cl
inactive: growth inhibition [1] -4.08% | growth inhibition [2] 0.26% | viability increase [3] -4.17% | viability [4] 72.6% | viability [5] 67.7% | inhibition [6] 2.6% | RAM network inhibition [7] 3.88%

C=CCn1c(NC(C)c2cc(Cl)ccc2O)nc2ccccc21 (centres undefined)
inactive: growth inhibition [1] -8.04% | growth inhibition [2] -0.215% | viability increase [3] -0.96% | viability [4] 68.6% | viability [5] 65.1% | inhibition [6] 0.29% | RAM network inhibition [7] -1.03%

COc1ccc(-c2nnc(NC(=O)C(C)C)o2)cc1
inactive: growth inhibition [1] 2.56% | growth inhibition [2] 6.86% | viability increase [3] -1.77% | viability [4] 103% | viability [5] 102% | inhibition [6] 1.23% | RAM network inhibition [7] 4.26%

CC(=O)Nc1sc(N)nc1-c1ccccc1
inactive: growth inhibition [1] -7.75% | growth inhibition [2] 16.2% | viability increase [3] 0.94% | viability [4] 88.7% | viability [5] 99.5% | inhibition [6] 0.055% | RAM network inhibition [7] 3.89%

CCOC(=O)CSc1nc2ccccc2c(=O)[nH]1
inactive: growth inhibition [1] -13.4% | growth inhibition [2] -17.3% | viability increase [3] -0.36% | viability [4] 105% | viability [5] 100% | inhibition [6] 1.74% | RAM network inhibition [7] 3.03%

O=C(O)C1C2C=CC(C2)C1C(=O)OCC1CCCO1 (centres undefined)
inactive: growth inhibition [1] -6.31% | growth inhibition [2] 1.68% | viability increase [3] -1.53% | viability [4] 98.1% | viability [5] 94.8% | inhibition [6] 0.865% | RAM network inhibition [7] 1.34%

O=C(O)CCSc1nnc(-c2ccccc2)n1-c1ccccc1
active: growth inhibition [2] 50.6%
inactive: growth inhibition [1] 4.3% | viability increase [3] 0.8% | viability [4] 94.4% | viability [5] 98.3% | inhibition [6] 1.48% | RAM network inhibition [7] 0.72%

CC(C)(C)C1(C)OC(C(N)=O)C(C(N)=O)O1 (centres undefined)
inactive: growth inhibition [1] -7.22% | growth inhibition [2] -1.06% | viability increase [3] 0.03% | viability [4] 98.2% | viability [5] 95.7% | inhibition [6] 0.785% | RAM network inhibition [7] 1.14%

COc1ccc(C2N3CC4(C)CN2CC(C)(C3)C4O)cc1 (centres undefined)
inactive: growth inhibition [1] -17.7% | growth inhibition [2] -6.65% | viability increase [3] 0.42% | viability [4] 106% | viability [5] 97.2% | inhibition [6] 1.22% | RAM network inhibition [7] -0.16%

Cn1c(C(=O)NCCCN2CCN(c3cccc(Cl)c3)CC2)cc2c(=O)n(C)c3ccccc3c21
inactive: growth inhibition [1] -2.52% | growth inhibition [2] -0.835% | viability increase [3] -2.92% | viability [4] 59.9% | viability [5] 59% | inhibition [6] -0.02% | RAM network inhibition [7] 7.94%

O=C(Cn1cnc2c(nnn2-c2ccccc2)c1=O)N1CCOCC1
inactive: growth inhibition [1] -5.42% | growth inhibition [2] -7.92% | viability increase [3] 0.78% | viability [4] 104% | viability [5] 104% | inhibition [6] -0.26% | RAM network inhibition [7] 0.26%

Cc1cc(Nc2cccc(F)c2)n2nc(C)nc2n1
inactive: growth inhibition [1] -13.6% | growth inhibition [2] -7.6% | viability increase [3] -2.42% | viability [4] 101% | viability [5] 94.4% | inhibition [6] 1.08% | RAM network inhibition [7] 5.28%

O=C(CSc1nnc(Cn2c(=O)sc3ccccc32)n1-c1ccccc1)N1CCCCCC1
inactive: growth inhibition [1] -11.3% | growth inhibition [2] -4.95% | viability increase [3] -2.95% | viability [4] 91.7% | viability [5] 81.7% | inhibition [6] 2.22% | RAM network inhibition [7] 6.65%

O=C(CCCSc1nc2sc3c(c2c(=O)[nH]1)CCC3)NCCCO
inactive: growth inhibition [1] -8.91% | growth inhibition [2] 6.12% | viability increase [3] 0.57% | viability [4] 102% | viability [5] 99.8% | inhibition [6] 0.14% | RAM network inhibition [7] 1.44%

Cn1c(Cn2c(=O)sc3ccccc32)nnc1SCC(N)=O
inactive: growth inhibition [1] -17.4% | growth inhibition [2] -3.94% | viability increase [3] 0.08% | viability [4] 110% | viability [5] 88% | inhibition [6] 1.82% | RAM network inhibition [7] 3.26%

CC(=O)c1cccc(NC(=O)c2c(F)c(F)c(F)c(F)c2F)c1
inactive: growth inhibition [1] -4.19% | growth inhibition [2] 6.79% | viability increase [3] -7.13% | viability [4] 95% | viability [5] 88.4% | inhibition [6] 1.01% | RAM network inhibition [7] -0.87%

CCc1nn(CC(=O)NCCCN2CCCC2=O)c(=O)c2cc3sccc3n12
inactive: growth inhibition [1] -8.81% | growth inhibition [2] -16.4% | viability increase [3] -2.31% | viability [4] 112% | viability [5] 108% | inhibition [6] 1.91% | RAM network inhibition [7] 0.36%

c1ccc(-n2cnnc2SCc2cn3ccccc3n2)cc1
inactive: growth inhibition [1] 5.34% | growth inhibition [2] 20.6% | viability increase [3] -4.4% | viability [4] 101% | viability [5] 95.6% | inhibition [6] 1.19% | RAM network inhibition [7] 7.66%

CC(=O)Nc1nnc(-c2ccc3c(c2)CCCC3)o1
inactive: growth inhibition [1] -12.7% | growth inhibition [2] 3.68% | viability increase [3] -0.69% | viability [4] 95% | viability [5] 88.3% | inhibition [6] 1.36% | RAM network inhibition [7] 4.21%

O=C(NCc1cn2ccsc2n1)c1cccs1
inactive: growth inhibition [1] -11.6% | growth inhibition [2] 2.67% | viability increase [3] -2.88% | viability [4] 95.1% | viability [5] 95.8% | inhibition [6] 1.04% | RAM network inhibition [7] 7.64%

CCCCC(=O)Nc1nc2c(OC)ccc(OC)c2s1
inactive: growth inhibition [1] -5.01% | growth inhibition [2] 1.46% | viability increase [3] -2.98% | viability [4] 97.5% | viability [5] 98.3% | inhibition [6] 0.87% | RAM network inhibition [7] 3.86%

CN(C(=O)c1cnc2n(c1=O)CCS2)C1CCCCC1
inactive: growth inhibition [1] -9.04% | growth inhibition [2] -5.85% | viability increase [3] -0.01% | viability [4] 105% | viability [5] 110% | inhibition [6] 1.5% | RAM network inhibition [7] 3.96%

Cc1c(/C=N/n2cnnc2)c2ccccc2n1C
inactive: growth inhibition [1] -2.21% | growth inhibition [2] 11.6% | viability increase [3] -1.49% | viability [4] 98.7% | viability [5] 95.3% | inhibition [6] -0.13% | RAM network inhibition [7] 4.77%

CCSc1nnc(NC(=O)CCn2c(=O)oc3ccccc32)s1
inactive: growth inhibition [1] -3.29% | growth inhibition [2] -6.38% | viability increase [3] -0.78% | viability [4] 102% | viability [5] 103% | inhibition [6] 0.22% | RAM network inhibition [7] 9.53%

COc1ccc2ccccc2c1C1CC(=O)N2CN(C3CCCCC3)CSC2=C1C#N (centres undefined)
inactive: growth inhibition [1] 2.87% | growth inhibition [2] 25.4% | viability increase [3] -4.9% | viability [4] 81.3% | viability [5] 76.4% | inhibition [6] 2.05% | RAM network inhibition [7] 4.86%

COC(=O)C(C)Sc1nnc(Cc2cc(=O)[nH]c(=O)[nH]2)n1-c1ccc(Cl)cc1 (centres undefined)
inactive: growth inhibition [1] -13.7% | growth inhibition [2] -7.63% | viability increase [3] -1.15% | viability [4] 104% | viability [5] 95.6% | inhibition [6] 1.97% | RAM network inhibition [7] 1%

Cc1ccc(-n2c(SCC(=O)NCC3CCCO3)nc3c(c2=O)SCC3)cc1 (centres undefined)
inactive: growth inhibition [1] -10.7% | growth inhibition [2] -16.9% | viability increase [3] -1.96% | viability [4] 100% | viability [5] 96.7% | inhibition [6] 3.09% | RAM network inhibition [7] 2.18%

COc1ccc(Br)cc1/C=N/n1c(C)nnc1C
inactive: growth inhibition [1] -14% | growth inhibition [2] -21% | viability increase [3] -5.21% | viability [4] 66% | viability [5] 67.5% | inhibition [6] 1.7% | RAM network inhibition [7] -0.74%

CCSc1nnc(Cc2cc(=O)[nH]c(=O)[nH]2)n1-c1ccc(Cl)cc1
inactive: growth inhibition [1] -15.2% | growth inhibition [2] -10% | viability increase [3] -0.84% | viability [4] 104% | viability [5] 102% | inhibition [6] 1.5% | RAM network inhibition [7] -0.99%

CC1CCCCC1NS(=O)(=O)c1ccc(S(=O)(=O)N2CCN(CCC#N)CC2)cc1 (centres undefined)
inactive: growth inhibition [1] -0.665% | growth inhibition [2] -2.72% | viability increase [3] -2.84% | viability [4] 86.2% | viability [5] 87.8% | inhibition [6] 0.54% | RAM network inhibition [7] 3.44%

CCC(C)OC(=O)C1=C(C)NC(=O)NC1c1ccc(F)cc1 (centres undefined)
inactive: growth inhibition [1] -8.18% | growth inhibition [2] -18.7% | viability increase [3] -2.13% | viability [4] 97% | viability [5] 92.7% | inhibition [6] 1.36% | RAM network inhibition [7] 2.77%

Reference: PubChem BioAssay
